Screening results deposited in PubChem BioAssay by several laboratories.
Ins promoter up: MIN6 insulin promoter up-regulation; 190,000 compounds, 0.3% hits; z-score at 5 µM; AID 1625; MIN6 insulin promoter-GFP reporter, high-content imaging; hits give high values;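 active = z-score above 3 at 5 µM with at least 500 cells counted in the well; inconclusive = wells under 500 cells, flagged as cytotoxic or low count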
Dynein cargo inh: dynein cargo transport inhibition. 3617.4 mouse cells, GR-EGFP nuclear translocation imaging; test concentration mostly 20 µM; stimulated with dexamethasone, 1 µM; hits give low values. z-score, hits read low. 220,000 compounds, 0.47% hits;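 active = plate z-score of nuclear minus cytoplasmic receptor signal below a set negative limit, without overly bright fluorescence or cell loss, cut at about -3.5 in these data, passing the limit was not always enough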;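 also: z-score of nuclear minus cytoplasmic ring GR-EGFP intensity difference per well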
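Buffer or medium: tet-free medium with charcoal-stripped serum / Also added: dexamethasone agonist, 1.0 µM final, for 30 min / Timing: induction 48 h, compound 1 h, agonist 30 min / Measured by: high-content fluorescence imaging after fixation / Read-out: nuclear-to-cytoplasmic GR-EGFP distribution per well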
PERK inhibitor: human PERK inhibition, primary cell-based screen; Q9NZJ5; CHO PERK-DD fusion, SEAP luminescence translation reporter; inhibition, % at 5.6 µM; 220,000 compounds, 0.17% hits; AID 1416;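 active = inhibition above the mean inhibition of all tested compounds plus 3 SD, set separately per screening campaign, cut at about 2.9% in these data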;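 also: PERK kinase domain activated by AP20187 dimerizer at 100 nM; 0% = DMSO with dimerizer and 100% = rapamycin at 8.4 µM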
Target sequence (Q9NZJ5 whole entry, looked up, the tested form may be a part): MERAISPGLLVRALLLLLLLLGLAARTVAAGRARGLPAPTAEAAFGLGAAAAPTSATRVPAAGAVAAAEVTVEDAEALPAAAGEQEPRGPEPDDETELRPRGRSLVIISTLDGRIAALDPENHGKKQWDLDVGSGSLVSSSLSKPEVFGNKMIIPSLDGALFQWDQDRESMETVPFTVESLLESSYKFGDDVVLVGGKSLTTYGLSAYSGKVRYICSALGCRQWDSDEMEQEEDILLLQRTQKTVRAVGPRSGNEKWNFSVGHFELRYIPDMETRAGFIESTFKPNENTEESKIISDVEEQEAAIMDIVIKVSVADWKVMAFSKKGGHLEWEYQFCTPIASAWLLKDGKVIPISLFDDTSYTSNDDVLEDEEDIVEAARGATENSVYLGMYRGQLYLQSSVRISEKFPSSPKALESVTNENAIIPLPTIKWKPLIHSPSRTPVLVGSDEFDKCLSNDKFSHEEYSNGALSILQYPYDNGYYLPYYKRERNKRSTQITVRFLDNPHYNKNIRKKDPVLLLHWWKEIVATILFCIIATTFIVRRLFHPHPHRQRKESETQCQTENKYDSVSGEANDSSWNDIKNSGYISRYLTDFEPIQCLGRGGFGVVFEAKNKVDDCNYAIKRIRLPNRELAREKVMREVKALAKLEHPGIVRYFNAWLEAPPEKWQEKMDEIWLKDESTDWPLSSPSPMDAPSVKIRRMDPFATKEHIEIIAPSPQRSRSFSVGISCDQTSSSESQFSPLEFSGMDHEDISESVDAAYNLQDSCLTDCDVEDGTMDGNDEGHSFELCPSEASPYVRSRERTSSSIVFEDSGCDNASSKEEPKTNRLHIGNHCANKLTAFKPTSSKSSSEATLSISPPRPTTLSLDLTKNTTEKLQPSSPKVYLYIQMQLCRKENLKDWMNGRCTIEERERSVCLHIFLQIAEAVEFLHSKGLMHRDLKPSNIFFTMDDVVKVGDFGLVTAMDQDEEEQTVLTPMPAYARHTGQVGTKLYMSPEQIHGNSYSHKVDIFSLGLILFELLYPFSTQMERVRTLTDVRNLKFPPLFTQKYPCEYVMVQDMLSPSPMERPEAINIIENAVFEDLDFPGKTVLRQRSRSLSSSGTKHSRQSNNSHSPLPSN
INS promoter inh: TRM-6 insulin promoter activity inhibition; inhibition, % at 2 µM; 130,000 compounds, 0.9% hits; TRM-6 cells (human fetal islet line), insulin promoter-eGFP reporter, imaging; reporter expression induced with tamoxifen;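 active = inhibition above the mean plus 3 SD, with well images judged a real hit on visual review, cut at about 60% in these data, passing the limit was not always enough; inconclusive = inhibition over the cutoff but images rejected on review; inactive = inhibition not above the cutoff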
Autophagy HCS: modulators of autophagy. MEF GFP-LC3 puncta imaging; test concentration mostly 10 µM. AID 463193. 190,000 compounds, 0.98% hits. calls only at 10 µM (by protocol);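 active = percentage of spot-positive cells more than 3 SD above its plate mean, without a fluorescence outlier flag or 80% toxicity; inconclusive = no clear call, values can overlap the other calls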;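 also: spot-positive cell cutoff set from DMSO-treated cells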
Starred values were filed as active, the others as inactive; i = inactive; ? = inconclusive; · = not tested or not shown; + = active, no number. Only some compounds are listed: those with a hit (about 2.1% of all), similar ones and a draw of the others.

SMILES | Ins promoter up | Dynein cargo inh | PERK inhibitor | INS promoter inh | Autophagy HCS
Cc1ccc(/C=C2/NC(=O)N(Cc3ccccc3)C2=O)s1 | 0.76 | -5.2 | -1 | · | i
COC(=O)c1ccc(C23CC4(C2)[C@H](CN(C)[C@@H]4c2ccccc2)C3c2ccc(Cl)nc2)cc1 (stereo not given in full) | -1 | -1 | · | · | ·
CSc1nsc(SCC(=O)N2CCN(c3ccccc3)CC2)n1 | 0.64 | 1.5 | 0 | -27 | i
Cn1c(-c2ccc([N+](=O)[O-])cc2)nc2ccccc21 | 0.23 | 0.78 | 1 | · | i
CN(C)c1ccc(/C=N/NC(=O)c2ccn(C)n2)cc1 | -0.4 | -0.51 | 3.0* | · | ·
COc1ccc(C(C)=O)cc1CSc1nc2cc(Cl)ccc2o1 | -0.24 | -0.29 | 1 | 74* | i
COc1ccc2nc(NC(=O)c3cccc(S(=O)(=O)N4CCOCC4)c3)sc2c1 | -0.9 | -0.97 | -1 | 74* | i
Cc1ccnc(Sc2ccc([N+](=O)[O-])cc2[N+](=O)[O-])n1 | 0.57 | -4.8* | -1 | 50 | i
Cc1ccn2c(NC3CCCCC3)c(C)nc2c1 | 3.9* | 0.11 | 1 | · | i
COc1ccc(CNC(=O)/C=C/c2ccco2)cc1OC | · | 2.9 | 0 | 71* | i
CCOC(=O)N1CCN(C(=O)c2ccc(OC)c(S(=O)(=O)N3CCOCC3)c2)CC1 | -0.02 | 1.2 | 2 | 78* | i
CCOC(=O)CSC1=C(C#N)C(c2ccccc2Cl)C(C(=O)OC)C(=O)N1 (stereo not given) | -0.46 | -0.29 | 1 | · | i
CN(C)c1nc(Cl)nc(NCCOc2ccccc2)n1 | 0.41 | -0.33 | 1 | 66* | i
Cc1ccccc1OCC(=O)OC1CCN(C)CC1 | 8.6* | 1.4 | 1 | 32 | i
CCCCNc1c2c(nc3c(-c4ccccc4)c(C)nn13)CCC2 | · | 0.018 | -1 | -4 | i
O=[N+]([O-])c1ccc(Cl)cc1Sc1nc2ccccc2o1 | · | -1.2 | 0 | 15 | +
COc1ccc(CN2C3CCCC2CC(NC(=O)Nc2ccccc2)C3)cc1 (stereo not given) | 0.03 | -1 | 0 | 81* | i
Cc1ccc(-n2c(O)c(C=Nc3ccc4c(c3)OCO4)c3ccccc3c2=O)cc1C | -2 | -0.6 | 0 | · | +
O=c1[nH]c(N2CCN(c3ccccc3)CC2)nc2c1CCCC2 | 0.22 | -1.9 | -1 | -8 | i
COc1ccc(OCC(=O)N(Cc2ccco2)C2CCS(=O)(=O)C2)cc1 (stereo not given) | · | 1.9 | -1 | · | ·
O=[N+]([O-])c1cc(S(=O)(=O)N2CCCC2)ccc1O | 0.08 | -0.51 | -1 | 0 | i
Cn1c(/C(C#N)=C/Nc2ccccn2)nc2ccccc21 | 1.3 | -2.5 | -1 | 11 | i
Cc1cccc(SC2CCN(Cc3nc(CC4CC4)no3)CC2)c1 | -0.13 | -0.06 | 2 | · | i
NC(=O)C1CCN(CC(=O)NC(=O)NC2CCCC2)CC1 | -1 | 0.29 | 1 | · | i
O=C1c2ccccc2-c2onc3ccc(Oc4ccccc4)c1c23 | 1.3 | -0.9 | 0 | -400 | +
SMILES | Ins promoter up | Dynein cargo inh | PERK inhibitor | INS promoter inh | Autophagy HCS
O=C(c1ccccc1)N1CCSC1=S | 0.22 | -0.39 | 3.0* | 32 | i
COc1ccc(/C=N/Nc2ccc([N+](=O)[O-])cc2S(=O)(=O)N2CCN(C)CC2)cc1 | 0.19 | -0.75 | 0 | · | +
COc1ccc(-n2c(C)c(C(C)=O)c(C(C)=O)c2C)cc1OC | -0.45 | -0.9 | -1 | 71* | i
CCOc1ccc(OCC(O)CNC2CCN(Cc3ccccc3)CC2)cc1 (stereo not given) | 0.35 | -0.57 | 0 | · | i
CC(C)SC1=NC(C)(C)C=C(/C=C/c2c(Cl)cccc2Cl)N1 | 0.6 | -1 | -1 | -29 | i
O=c1ccnc(Nc2ccc3c(c2)OCCO3)[nH]1 | 3.7* | -0.18 | 0 | · | i
COc1ccc(CN2CCN(CCC(C)C)C(CCO)C2)cc1Cn1cncn1 (stereo not given) | -0.1 | 0.39 | 1 | · | i
CC1CCC(C(C)C)C(OCC(O)CNC(C)C)C1 (stereo not given) | -0.93 | -0.099 | -2 | · | ·
Cc1ccc(-n2c(C)cc(/C=c3/sc4nc5ccccc5n4c3=O)c2C)cc1 | 0.05 | -0.66 | 0 | 13 | i
CCCCn1cnc2c(c(-c3ccccc3)c(-c3ccccc3)n2Cc2ccco2)c1=N | -2 | -3.7 | -1 | · | ·
O=C(CSc1nc2c(sc3ccccc32)c(=O)n1-c1ccccc1)NCc1ccco1 | -0.33 | 0.085 | -1 | 73* | i
CCOC(=O)c1cc2occc2n1CC(=O)Nc1ccc(OC)cc1OC | 0.23 | -0.29 | 0 | · | i
CCOC(=O)c1nnn(-c2nonc2N)c1-c1ccc(F)cc1 | 0.04 | 0.5 | 1 | 0 | i
c1ccc2c(c1)[nH]c1c(N3CCSCC3)ncnc12 | · | -0.23 | 0 | 94* | i
Cc1ccccc1OCc1n(CC(=O)OC2CC(C)CCC2C(C)C)c2ccccc2[n+]1C (stereo not given) | -5.1 | -1.7 | 1 | -29 | +
CNC(=O)c1cc(C)c(-c2ccccc2)s1 | -0.12 | -1.6 | 0 | 89* | i
O=C(OCc1nnc(-c2ccccc2)o1)c1cc2ccccc2cc1O | -0.76 | -0.52 | 1 | · | i
O=C(O)C(O)C(O)c1nc2ccccc2[nH]1 (stereo not given) | -0.29 | -1.1 | 0 | · | i
CCOc1ccc(C2C(C#N)=C(N)Oc3cc(C)n(CCN(C)C)c(=O)c32)cc1OCC (stereo not given) | 0.03 | -0.22 | 1 | 31 | i
CCSc1nccc(-c2nn(-c3ccc(C)cc3)ccc2=O)n1 | -0.29 | 1.6 | -1 | · | +
COc1ccc(C(=O)N(CN2CCCC2=O)c2ccc(C)cc2)cc1 | 3.4* | -0.5 | 0 | · | i
COC(=O)Cc1ccc(NC(=S)NNC(=O)C2CC2)cc1 | 0.14 | 0.019 | 3.6* | · | ·
c1ccc2[nH]c(N3CCOCC3)nc2c1 | 0.19 | 2.1 | 1 | 61* | i
CSc1c(C#N)c(N)nc2sc(C(=O)c3ccc(Cl)c(Cl)c3)c(N)c12 | · | -2.9 | 1 | · | ·
CC(=O)Nc1ccc(NC(=O)Cc2ccc(S(=O)(=O)N3CCCCC3)s2)cc1 | · | 0.041 | 0 | 80* | i
SMILES | Ins promoter up | Dynein cargo inh | PERK inhibitor | INS promoter inh | Autophagy HCS
CCCN(CCC)CCCNC(=S)Nc1ccc2nc(N3CCN(CC)CC3)cc(C)c2c1 | -0.16 | 0.99 | 0 | · | i
CS(=O)(=O)N(CC(=O)N1CCCCCC1)c1ccccc1 | 0.18 | 2.1 | 1 | 44 | i
O=c1c2ccccc2c(C=Nc2ccccc2O)c(O)n1-c1nccs1 | 4.3* | -0.31 | 1 | · | ·
CCOc1ccc(CNCCc2ccc(S(N)(=O)=O)cc2)cc1 | -0.24 | -0.81 | 2 | · | i
Cc1ccc(C)c(NC(=O)Cc2ccc(S(=O)(=O)N3CCCCC3)s2)c1 | 0.1 | 0.85 | -1 | · | i
O=c1nc2n(c3ccc(Br)cc13)CCS2 | · | -0.58 | 0 | 58 | i
